Shown are actives, neighbours in structure and some others; about 3.1% of the full set was active somewhere.
Cneo AK release: Cryptococcus neoformans lysis via adenylate kinase release. C. neoformans lysis, adenylate kinase release luminescence, 4 h; normalised: neutral wells 0, clomiphene wells 100. lysis activity, % at 15 µM. AID 651654. 360,000 compounds, 0.2% hits;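 active = mean lysis activity across replicates of at least 80%, whatever share of replicates individually reach that level; inactive = mean lysis activity below 80%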
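Schedule: static 4 h at 37 °C with compound, 1 h detection; system: C. neoformans cells; benchmarks: Clomiphene as positive control; buffer or medium: fresh YPD medium; measure: luminescence rise reflecting yeast cell lysis; measured by: luminescent adenylate kinase detection reagent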
miR-122 sensor: miR-122 inhibition in Huh7 cells; Huh7 miR-122 Renilla luciferase sensor, 48 h; neutral wells = 0, positive control = 100; activation (reporter increase), % at 12.5 µM; 340,000 compounds, 0.3% hits; AID 602342;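 active = mean replicate activation score at least 90 and every replicate individually at or above 90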;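 note: higher luciferase means less miR-122 activity so hits act as miR-122 inhibitors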
Ecoli rRNA inh: inhibits bacterial ribosomal RNA function over humanized ribosomes; E. coli WT GFP vs humanized-ribosome RFP mutants, fluorescence, 24 h; active compounds read low; DMSO median 0, no signal -100; GFP signal change (wild-type ribosome), % (no concentration beside the values); 350,000 compounds, 1.6% hits;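 active = significant combined selectivity score with lowered wild-type GFP, culture density cut under 30%, mutant RFP and density less affected; inactive = any of these conditions unmet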
DENV2 CPE rescue: DENV2-induced cell death inhibition; DENV2-infected cells, cytopathic effect rescue, plate reader; CPE inhibition, % at 9.99 µM; 350,000 compounds, 1.7% hits; AID 651640; in the data active = CPE inhibition above about 20%, passing the limit was not always enough; tested in BHK-21 cells;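 note: 0% = median of neutral control wells and 100% = median of positive control wells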
E-selectin induc: E-selectin induction on HUVECs. 260,000 compounds, 0.37% hits. HUVEC E-selectin immunofluorescence imaging; normalized: neutral wells 0, TNF-alpha wells 100. P16581. activation, % at 7.58 µM;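 active = mean E-selectin-positive cell signal at least 10% of the positive control, reached in at least 60% of replicates, without over 20% cell loss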
Target sequence (P16581 whole entry, looked up): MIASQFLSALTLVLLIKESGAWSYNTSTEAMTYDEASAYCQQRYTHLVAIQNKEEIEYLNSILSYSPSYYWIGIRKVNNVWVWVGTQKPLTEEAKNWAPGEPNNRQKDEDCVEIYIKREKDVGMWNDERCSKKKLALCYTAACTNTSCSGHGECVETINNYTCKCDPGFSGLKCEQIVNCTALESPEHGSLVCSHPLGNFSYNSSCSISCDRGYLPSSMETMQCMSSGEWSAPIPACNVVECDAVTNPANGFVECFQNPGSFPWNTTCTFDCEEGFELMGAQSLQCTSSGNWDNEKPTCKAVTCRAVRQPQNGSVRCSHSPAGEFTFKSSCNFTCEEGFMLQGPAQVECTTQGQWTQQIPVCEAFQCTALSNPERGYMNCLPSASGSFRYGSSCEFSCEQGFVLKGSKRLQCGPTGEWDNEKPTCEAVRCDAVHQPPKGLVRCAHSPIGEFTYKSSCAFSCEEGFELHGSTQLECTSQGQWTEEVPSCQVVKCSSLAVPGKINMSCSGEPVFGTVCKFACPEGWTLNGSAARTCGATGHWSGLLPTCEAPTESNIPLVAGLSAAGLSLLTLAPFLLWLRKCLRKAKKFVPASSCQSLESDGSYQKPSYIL
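Read-out basis: % PE-positive cells; Test system: HUVEC primary endothelial cells; Technique: immunofluorescence imaging; Dosing: single-point compound dose.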
An asterisk follows results filed as active; ? = inconclusive; . = not tested or not shown; ! = a repeat was not active; [ ] = dose if it differs, or a comment.

SMILES	Cneo AK release	miR-122 sensor	Ecoli rRNA inh	DENV2 CPE rescue	E-selectin induc
CC(C)(C)[S@@](=O)N1Cc2cc(C(=O)N[C@@H]3CCN(Cc4ccccc4)C3)nc(-c3cccc(-c4cncnc4)c3)c2[C@H]1CCO	.	.	1.9	.	.
O=C(N/N=C/c1ccc[nH]1)c1cc(-c2ccc(Cl)cc2)nc2ccccc12	.	.	-38.5*	-9.6	-1.8
COc1ccc(C2Nc3ccccc3C(=O)N2Cc2ccccc2)cc1 (centres undefined)	1.4	.	8.7	-0.7	.
O=C(N[C@H]1CC[C@H](CCNS(=O)(=O)Cc2ccccc2)O[C@H]1CO)c1cnccn1	51.6	2.6[16.7 µM]	-0.4	.	-0.1
C[C@H]1CN([C@@H](C)CO)C(=O)c2cc(NS(=O)(=O)c3cn(C)cn3)ccc2O[C@@H]1CN(C)Cc1ccccc1	-1.9	-8.4[16.7 µM]	-0.8	23.7*	0.6
CCNC(=O)C[C@@H]1CC[C@@H]2[C@@H](COc3ccc(NC(=O)Nc4cccc(OC)c4)cc3C(=O)N2C)O1	2.9	-6.7[16.7 µM]	-0.1	3.9	76.2*
Cc1ccc(Nc2nc(C(=O)NCc3ccco3)cs2)cc1	-0.5	162.4*	.	.	.
CC(=O)c1ccc(OCCCC(=O)NC2CCCc3ccccc32)cc1 (centres undefined)	1.0	2.7	-3.8	22.2*	.
C[C@H]1CCCCO[C@H](CN(C)Cc2ccc(C(F)(F)F)cc2)[C@@H](C)CN([C@@H](C)CO)C(=O)c2cc(NS(=O)(=O)c3cn(C)cn3)ccc2O1	-0.4	3.4[16.7 µM]	-1.9	1.3	0.0
C[C@@H]1CN([C@@H](C)CO)C(=O)c2c(c3ccccc3n2C)-c2ccccc2CO[C@H]1CN(C)C(=O)Nc1cccc(Cl)c1Cl	.	.	0.6	40.4*	0.3
C[C@H]1CN([C@@H](C)CO)C(=O)Cc2cc(NC(=O)Nc3ccc4c(c3)OCO4)ccc2O[C@H]1CN(C)CC1CCCCC1	-4.0	1.2[16.7 µM]	-0.2	-3.2	-0.4
CN1C(=O)c2cc(NC(=O)C3CC3)ccc2OC[C@H]2O[C@H](CC(=O)O)CC[C@@H]21	.	.	1.7	-6.7	-0.1
O=C(CC1(c2ccc(Cl)cc2)C2CC3CC(C2)CC1C3)NCCO (centres undefined)	.	.	-42.4*	0.5	0.5
COc1ccc2c3c([nH]c2c1)[C@@H](CO)N(Cc1ccccc1)CC31CN(CC2CC2)C1	.	.	-2.2	.	.
O=C(C[C@@H]1CC[C@@H]2[C@H](COC[C@H](O)CN2C(=O)c2ccncc2)O1)NCc1ccc(-c2ccccc2)cc1	-1.3	0.6[16.7 µM]	3.8	-1.3	0.2
CO[C@H]1CN(C)C(=O)c2ccc(NC(=O)Nc3ccc(Cl)cc3)cc2OC[C@H](C)NC[C@H]1C	.	-15.8[16.7 µM]	-1.8	.	0.0
CNC(=O)C[C@H]1CC[C@@H]2[C@@H](COc3ccc(NC(=O)c4ccccc4OC)cc3C(=O)N2C)O1	49.2	0.0[16.7 µM]	1.4	17.3	0.0
Cc1cccc(C)c1OCc1n[nH]c(=S)n1-c1ccccc1	4.4	3.3	-29.1*	2.5	2.2
C[C@H]1CCCCO[C@@H](CN(C)S(=O)(=O)c2ccc(F)cc2)[C@@H](C)CN([C@@H](C)CO)C(=O)c2cc(NC(=O)Nc3cccc4ccccc34)ccc2O1	.	.	4.9	-4.2	-0.2
COc1ccccc1N(CC(=O)N1CCCCC1C)S(=O)(=O)c1ccc(Cl)cc1 (centres undefined)	-0.1	128.3*	-1.6	3.2	0.0
COc1cccc(NC(=O)N[C@@H]2C=C[C@@H](CC(=O)NCc3ccncn3)O[C@@H]2CO)c1	-8.2	4.7[16.7 µM]	0.1	-3.8	-0.3
CO[C@@H]1CN(C)C(=O)c2cc(NC(=O)CC(F)(F)F)ccc2OC[C@@H](C)N(C(=O)c2ccccc2F)C[C@@H]1C	.	.	3.3	16.0	-0.1
C=CCn1c(-c2cc(-c3ccc(C)cc3)nc3ccccc23)n[nH]c1=S	.	.	-28.9*	3.3	.
Cc1cc(N/N=C/c2ccccc2F)nc(NCc2ccccc2)n1	.	.	-29.6*	4.8	0.8
C[C@H]1CN([C@@H](C)CO)C(=O)c2cccc(NS(=O)(=O)c3ccccc3)c2O[C@@H]1CN(C)Cc1ccncc1	-2.9	13.3[16.7 µM]	-2.4	-0.4	0.5
SMILES	Cneo AK release	miR-122 sensor	Ecoli rRNA inh	DENV2 CPE rescue	E-selectin induc
N#C[C@H]1[C@@H](c2ccc(-c3ccccc3F)cc2)[C@@H](CO)N1C(=O)C1CCC1	-0.2	.	-2.1	-7.1	0.5
Cc1ccc(OCc2n[nH]c(=S)n2-c2ccccc2)cc1C	.	.	-23.4	-3.9	.
O=C(CC(=O)Nc1nc(C23CC4CC(CC(C4)C2)C3)cs1)NCCO	-2.3	-6.0	-9.1	15.8	-0.2
Cc1nc([N+](=O)[O-])cn1CC(O)c1ccc(-c2ccccc2)cc1 (centres undefined)	0.5	-4.1	-45.0*	10.1	-0.1
Cc1ccc(S(=O)(=O)Nc2ccc3c(c2)C(=O)N([C@H](C)CO)C[C@@H](C)[C@H](CN(C)S(=O)(=O)c2ccc(Cl)cc2)O3)cc1	.	.	-2.3	43.0*	-0.5
Cc1nn(-c2ccccc2)c(C)c1NC(=O)COc1ccc2ccccc2c1	-1.3	-9.0	-19.6*	1.3	.
CCc1ccccc1NC(=O)c1cnc2n(c1=O)CCS2	6.5	-0.5	-9.2	34.8*	0.1
COC(=O)CCCCCC(CCC(=O)OC)NC(C)=O (centres undefined)	-0.8	238.1*	.	.	.
COc1ccc(NC(=O)N(C)C[C@@H]2Oc3ccc(NC(=O)c4ccncc4)cc3CC(=O)N([C@@H](C)CO)C[C@@H]2C)cc1	-4.2	-6.1[16.7 µM]	3.6	28.4*	81.3*
CC(C)C[C@@H]1NC(=O)[C@H]2C[C@@H](C(=O)NCCCCCN)[C@@H](c3cccc(OCCO)c3)N2C1=O	-3.3	.	.	31.8*	.
C[C@H](CO)N1C[C@H](C)[C@@H](CN(C)Cc2ccccc2)Oc2cc(Br)ccc2S1(=O)=O	1.6	-4.1[16.7 µM]	-54.9	?	0.0
Cc1ccc(NC(=O)CN(C)Cc2ccc(Cl)cc2)cc1	.	-7.4	-30.3*	.	0.2
C[C@H](CO)N1C[C@H](C)[C@H](CN(C)C(=O)Nc2cc(F)ccc2F)Oc2cc(C#CC3CC3)ccc2S1(=O)=O	.	-7.1[16.7 µM]	-2.4	.	1.6
OC[C@H]1[C@@H](c2ccccc2)C2(CN(CC3CC3)C2)N1Cc1nccs1	.	.	-1.5	9.6	0.2
Cc1cc(C)c(S(=O)(=O)NC2CC2)c(C)c1	0.1	.	-10.9	-3.4	.
CCCCc1c(C)nc2ccc(C)cc2c1SCCC(=O)O	.	7.4	-32.4	-4.6	29.2*
